Our source for the MIC values is article PMC8346222 (Science Advances, 2021).

Holding throughout (assay): Minimum inhibitory concentration, broth microdilution
Type in all cases: cell-based

Experiment [1] relates to Escherichia coli ATCC 2452. The conditions noted are these: ATCC2452, read-out: Minimum inhibitory concentration. The essentials:
(§1)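 Broth microdilution per CLSI: test agents serially diluted across plates. Inoculum set to 0.5 McFarland, diluted in cation-adjusted Mueller Hinton broth to ~5 × 10^5 CFU/ml, then incubated aerobically at 37°C for 16 to 18 h. Gentamicin and imipenem were run as control antibiotics.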

Experiment [2] concerns Escherichia coli ATCC 2469. The conditions noted are these: ATCC2469, read-out: Minimum inhibitory concentration. The essentials: as §1
Experiment [3] has as its system Klebsiella pneumoniae NR-41920. The conditions noted are these: NR41920, read-out: Minimum inhibitory concentration. The essentials:
as §1

Experiment [4] relates to Pseudomonas aeruginosa NR-50573. The conditions noted are these: NR50573, read-out: Minimum inhibitory concentration. Put shortly:
as §1

≈ marks a conversion by molar mass, not a printed value.

As to `CNC(C)C1CCC(N)C(OC2C(N)CC(N)C(OC3OCC(C)(O)C(NC)C3O)C2O)O1` (centres unmarked) [Gentamicin], the MIC in experiment [1] was above 64 µg/mL; in experiment [2], above 64 µg/mL; in experiment [3] it was 64 µg/mL (≈ 134 µM); in experiment [4] it was 1 µg/mL (≈ 2.09 µM).

Regarding `C[C@@H](O)[C@H]1C(=O)N2C(C(=O)O)=C(SCCN=CN)C[C@H]12` [Imipenem], the MIC worked out at 16 µg/mL (≈ 53.4 µM) in experiment [1], 16 µg/mL (≈ 53.4 µM) in experiment [2], 8 µg/mL (≈ 26.7 µM) in experiment [3] and 1 µg/mL (≈ 3.34 µM) in experiment [4].
